Assay [1] has as its system SCC-25. The experiment in a line: Synergistic antiproliferative activity against human SCC25 cells assessed as fractional inhibition at 0.005 uM preincubated for 1 hr followed by irradiation with 10 Gy IR and measured after 6 days by MTT assay (reference value: 0.347). It is filed as functional. In short, it runs like this: (§1)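 SCC-25 cells seeded 1000/well in 96-well plates in DMEM/10% FBS and left 24 h. Drug or vehicle added, then after 1 h X-irradiated to 2.5, 5 or 10 Gy on one plate using a shifted lead shield. Plates incubated 6 days, then MTT (0.5 mg/mL, 45 min), DMSO solubilisation, absorbance at 570 nm. Fractional inhibition = 1 − fraction of surviving cells.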
(Tetrazolium assays rely on reduction of a dye to a coloured formazan, in cell work by metabolically active cells.)

Assay [2] has as its system SCC-25. Description: Synergistic antiproliferative activity against human SCC25 cells assessed as fractional inhibition at 0.005 uM preincubated for 1 hr followed by irradiation with 2.5 Gy IR and measured after 6 days by MTT assay (reference value: 0.011). Format: functional. In a few lines:
as §1

Assay [3] relates to FaDu. Description: Synergistic antiproliferative activity against human FADU cells assessed as combination index at 5 uM preincubated for 1 hr followed by irradiation with 5 Gy IR and measured after 6 days by MTT assay. It is filed as functional. In a few lines: (§2)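 Combination index was calculated by the Chou–Talalay median-effect method from the 6-day MTT viability data of the single-plate compound/X-ray (2.5, 5, 10 Gy) design. CI < 1 denotes synergy, CI = 1 additivity and CI > 1 antagonism.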

Assay [4] concerns SCC-25. Description: Antiproliferative activity against human SCC25 cells assessed as fractional inhibition at 0.005 uM after 6 days in absence of irradiation by MTT assay. Format: functional. In short, it runs like this: (§3)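 FaDu or SCC-25 cells were grown in DMEM with 10% FBS at 37 °C and 5% CO2. They were seeded at 1000 cells/well in 96-well plates for 24 h, then dosed with compound (fresh DMSO stock diluted in medium) or vehicle. After 1 h, X-rays were given with a sliding 5 mm lead shield, so one plate held 0, 2.5, 5 and 10 Gy columns. After 6 days, MTT (0.5 mg/mL, 45 min) was added, then DMSO, and A570 was read. Values were normalised to the unirradiated vehicle control. Fractional inhibition = 1 − surviving fraction.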

Assay [5] concerns SCC-25. The experiment in a line: Synergistic induction of apoptosis in human SCC25 cells at 0.5 uM followed irradiation with 5Gy IR by annexin V FITC and propidium iodide staining based flow cytometry. It is filed as functional, cell-based. The following applies: TDE = time-dependent effect. In a few lines:
(§4)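 FaDu or SCC-25 cells, untreated, given 5 Gy IR, drug, or both. Apoptotic cells measured by annexin V flow cytometry 48 h after treatment. Percentage compared with control by t test.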

Assay [6] relates to FaDu. The experiment in a line: Selectivity ratio of IC50 for antiproliferative activity against human FADU cells assessed as reduction in colony formation unit to IC50 for antiproliferative activity against human FADU cells assessed as reduction in colony formation unit followed by irradiation with 5 Gy IR. It is filed as functional.
The test system of assay [7] is SCC-25. The experiment in a line: Synergistic antiproliferative activity against human SCC25 cells assessed as combination index at 0.005 uM preincubated for 1 hr followed by irradiation with 5 Gy IR and measured after 6 days by MTT assay. It is filed as functional. In short, it runs like this: (§5)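 SCC-25 cells grown in DMEM with 10% FBS at 37 °C, 5% CO2, seeded 1000 cells/well in 96-well plates and left 24 h. Drug in DMSO, diluted in complete medium, added 1 h before X-irradiation. A movable 5 mm lead shield gave 0, 2.5, 5 or 10 Gy on one plate. After 6 days, MTT readout at 570 nm. Combination index by Chou–Talalay from viability data.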

The subject of assay [8] is SCC-25. The experiment in a line: Synergistic antiproliferative activity against human SCC25 cells assessed as reduction in cell viability at 1 uM preincubated for 1 hr followed by irradiation with 5 Gy IR and measured after 6 days by MTT assay relative to control. The following applies: SCC-25, light or radiation study.
Assay [9] has as its system SCC-25. The experiment in a line: Synergistic antiproliferative activity against human SCC25 cells assessed as fractional inhibition at 0.5 uM preincubated for 1 hr followed by irradiation with 2.5 Gy IR and measured after 6 days by MTT assay (reference value: 0.011). Format: functional. In short, it runs like this:
as §1

In assay [10] the test system is FaDu. The experiment in a line: Synergistic induction of cell cycle arrest in human FADU cells assessed as decrease in accumulation at G0/G1 phase at 0.5 uM followed irradiation with 5Gy IR incubated for 24 hrs by propidium iodide staining based flow cytometry. Format: functional. In a few lines:
(§6)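 FaDu or SCC-25 cells, untreated, given 5 Gy IR, drug, or drug plus 5 Gy. Cell-cycle distribution by propidium iodide staining and flow cytometry at 6 h and 24 h after treatment. G0/G1, S and G2/M fractions compared with control by t test.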
A general note: Flow cytometry measures light scatter and fluorescence of single cells or particles in a stream.

The subject of assay [11] is SCC-25. The experiment in a line: Synergistic antiproliferative activity against human SCC25 cells assessed as combination index at 5 uM preincubated for 1 hr followed by irradiation with 5 Gy IR and measured after 6 days by MTT assay. Format: functional. In a few lines: as §5
Assay [12] has as its system FaDu. Description: Induction of cell cycle arrest in human FADU cells assessed as decrease in cyclin B1 at 0.5 uM incubated for 48 hrs by immunoblot analysis. It is filed as functional, cell-based. In short, it runs like this:
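FaDu cells received compound at 0.5 μM, 5 Gy IR, or both. After 48 h, lysates were immunoblotted for NRF2, cyclin B1, CDK1, Bax and Bcl-2. Membranes were then stripped and reprobed for β-actin as the loading control.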
(A western blot detects proteins with antibodies after separation by electrophoresis.)

The subject of assay [13] is FaDu. Description: Synergistic induction of apoptosis in human FADU cells at 0.5 uM followed irradiation with 5Gy IR incubated for 48 hrs by annexin V FITC and propidium iodide staining based flow cytometry. It is filed as functional. In a few lines:
as §4

Assay [14] has as its system FaDu. Description: Inhibition of colony formation in human FADU cells incubated for 10 to 14 days by crystal violet staining based assay. Format: functional, cell-based.
In assay [15] the test system is FaDu. The experiment in a line: Antiproliferative activity against human FADU cells assessed as fractional inhibition at 0.005 uM after 6 days in absence of irradiation by MTT assay. It is filed as functional. In short, it runs like this: as §3
The subject of assay [16] is FaDu. Description: Synergistic antiproliferative activity against human FADU cells assessed as combination index at 0.005 uM preincubated for 1 hr followed by irradiation with 10 Gy IR and measured after 6 days by MTT assay. Format: functional. In short, it runs like this:
as §2

In assay [17] the test system is SCC-25. The experiment in a line: Antiproliferative activity against human SCC25 cells assessed as fractional inhibition at 0.05 uM after 6 days in absence of irradiation by MTT assay. Format: functional. In a few lines: as §3
The test system of assay [18] is FaDu. Description: Synergistic antiproliferative activity against human FADU cells assessed as combination index at 0.5 uM preincubated for 1 hr followed by irradiation with 5 Gy IR and measured after 6 days by MTT assay. Format: functional. In short, it runs like this:
as §2

Assay [19] concerns SCC-25. The experiment in a line: Inhibition of cell migration in human SCC25 cells at 0.5 uM incubated for 12 and 24 hrs by microscopic analysis. It is filed as functional, cell-based. In short, it runs like this: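 Scratch assay: 10^5 cells/well were grown to confluence in 12-well plates, with mitomycin C to block proliferation. Cells were treated with compound for 24 h, with or without 5 Gy IR, then scratched with a pipette tip, washed with PBS and given fresh medium. Imaging was at 0, 6, 12 and 24 h. % migration = gap decrease relative to the 0 h gap.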

Assay [20] has as its system FaDu. The experiment in a line: Synergistic induction of cell cycle arrest in human FADU cells assessed as increase in accumulation at G2/M phase at 0.5 uM followed irradiation with 5Gy IR incubated for 24 hrs by propidium iodide staining based flow cytometry. Format: functional. In a few lines: as §6
For assay [21], the system named is FaDu. The experiment in a line: Synergistic antiproliferative activity against human FADU cells assessed as combination index at 0.5 uM preincubated for 1 hr followed by irradiation with 10 Gy IR and measured after 6 days by MTT assay. It is filed as functional. In a few lines:
as §2

Each structure is given as a SMILES string. pIC50: −log10 of the molar value. Calls of active or inactive are those of the source. The rule behind the calls is not given here.

In the case of `COc1ccc2c(c1)N(CCO)C1=C(C(=O)OC1)C2c1ccccc1` (stereo unspecified), the “fractional inhibitory concentration index (FICI)” value came out at 0.388 with SCC-25 [1]; 0.015 with SCC-25 [2]; 0.009 in the assay on SCC-25 [4]; 0.452 in the assay on SCC-25 [9]; 0.145 in the assay on FaDu [15]; 0.005 in the assay on SCC-25 [17]. For the same molecule, the CI turned out to be 0.324 in the assay with FaDu [3]; 0.801 in the assay on SCC-25 [7]; 0.652 in the assay on SCC-25 [11]; 0.856 in the assay on FaDu [16]; 0.603 with FaDu [18]; 0.319 in the assay on FaDu [21]. Besides, in the assay with SCC-25 [5], the Activity result is “Tde”. For the same molecule, the “Ratio IC50” value in the assay with FaDu [6] is listed as 13. In addition, the inhibition at 1 µM in the assay on SCC-25 [8] worked out at 65%. The result with FaDu [10] and in the assay on FaDu [12] was Active. The “fold change (FC)” value in the assay on FaDu [13] is 3; in the assay on FaDu [20], 2. In addition, the pIC50 with FaDu [14] is 5.19. Besides, the inhibition entry with SCC-25 [19] is “inactive”.

Usually inhibition stands for the relative decrease from the control value, in per cent. As usually defined, the pIC50 is the IC50 on a negative log10 scale, so that one unit is a factor of ten. Low readings indicate a high IC50, high ones a low IC50.

(Values after ChEMBL document CHEMBL4364341, “Radiosensitization of Head and Neck Squamous Cell Carcinoma (HNSCC) by a Podophyllotoxin” (ACS Med Chem Lett, 2019).)
